# Reference: ChEMBL document CHEMBL4602632, “Synthesis and anti-Mycobacterium tuberculosis activity of imide-β-carboline and carbomethoxy-β-carboline derivatives” (Eur J Med Chem, 2020)
# How the values were obtained:
# Assay type in all cases: functional
# [1] = test system: Mycobacterium tuberculosis; experiment: Antimycobacterial activity against Mycobacterium tuberculosis 91 harbouring KatG Ser315Thr mutant and wild type InhA assessed as reduction in bacterial growth incubated for 7 days by resazurin dye based assay
# Outline: (§1)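 REMA broth microdilution: DMSO stocks diluted in 7H9-OADC, standardized inoculum added, final 0.98 to 250 μg/mL; 7 days at 35 °C in normal atmosphere, then 0.01% resazurin and a further 24 h at 35 °C. Read visually. MIC is the lowest concentration preventing the blue-to-pink change. Three independent assays on different days; isoniazid reference, medium, sterility and growth ±2.5% DMSO controls.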
# [2] = test system: Mycobacterium tuberculosis; experiment: Antimycobacterial activity against Mycobacterium tuberculosis 73A harbouring KatG Ser315Thr mutant and wild type InhA assessed as reduction in bacterial growth incubated for 7 days by resazurin dye based assay; outline: as §1
# [3] = test system: Mycobacterium tuberculosis; experiment: Antimycobacterial activity against Mycobacterium tuberculosis BRF57 harbouring KatG Ser315Thr mutant and wild type InhA assessed as reduction in bacterial growth incubated for 7 days by resazurin dye based assay; outline: as §1
# [4] = test system: Mycobacterium tuberculosis; experiment: Antimycobacterial activity against Mycobacterium tuberculosis 3614 harbouring wild type KatG and InhA Ile21Thr mutant assessed as reduction in bacterial growth incubated for 7 days by resazurin dye based assay; outline: as §1
# [5] = test system: Mycobacterium tuberculosis; experiment: Antimycobacterial activity against Mycobacterium tuberculosis 71A harbouring KatG Ser315Thr mutant and wild type InhA assessed as reduction in bacterial growth incubated for 7 days by resazurin dye based assay; outline: as §1
# [6] = test system: Mycobacterium tuberculosis; experiment: Antimycobacterial activity against Mycobacterium tuberculosis BRF45 harbouring KatG Ser315Thr mutant and wild type InhA assessed as reduction in bacterial growth incubated for 7 days by resazurin dye based assay; outline: as §1
# [7] = test system: Mycobacterium tuberculosis; experiment: Antimycobacterial activity against Mycobacterium tuberculosis 19 harbouring KatG Ser315Thr mutant and wild type InhA assessed as reduction in bacterial growth incubated for 7 days by resazurin dye based assay; outline: as §1
# [8] = test system: Mycobacterium tuberculosis; experiment: Antimycobacterial activity against Mycobacterium tuberculosis BRF16 harbouring KatG Ser315Thr mutant and wild type InhA assessed as reduction in bacterial growth incubated for 7 days by resazurin dye based assay; outline: as §1
# [9] = test system: Mycobacterium tuberculosis; experiment: Antimycobacterial activity against Mycobacterium tuberculosis BRF14 harbouring KatG Ser315Thr mutant and wild type InhA assessed as reduction in bacterial growth incubated for 7 days by resazurin dye based assay; outline: as §1
SMILES,MIC [1],MIC [2],MIC [3],MIC [4],MIC [5],MIC [6],MIC [7],MIC [8],MIC [9]
COC(=O)c1cc2c([nH]c3ccccc32)c(-c2ccc(N(C)C)cc2)n1,180.36 µM,90.54 µM,362.16 µM,90.54 µM,>724.32 µM,90.54 µM,90.55 µM,362.16 µM,724.32 µM
O=C(NN1C(=O)CCC1=O)c1cc2c([nH]c3ccccc32)c(-c2ccc(F)cc2)n1,310.86 µM,77.72 µM,310.86 µM,155.43 µM,310.86 µM,77.72 µM,155.43 µM,62.5 µg/mL,310.86 µM
O=C(NN1C(=O)c2ccccc2C1=O)c1cc2c([nH]c3ccccc32)c(-c2cccc([N+](=O)[O-])c2)n1,>523.99 µM,261.99 µM,>523.99 µM,261.99 µM,>523.99 µM,261.99 µM,261.99 µM,261.99 µM,523.99 µM
O=C(NN1C(=O)c2ccccc2C1=O)c1cc2c([nH]c3ccccc32)c(-c2ccccc2)n1,289.27 µM,144.64 µM,289.27 µM,144.64 µM,289.27 µM,144.64 µM,144.64 µM,289.27 µM,289.27 µM
O=C(NN1C(=O)c2ccccc2C1=O)c1cc2c([nH]c3ccccc32)c(-c2ccc(F)cc2)n1,277.71 µM,138.85 µM,277.71 µM,138.85 µM,277.71 µM,138.85 µM,138.85 µM,138.85 µM,138.85 µM
NNC(=O)c1ccncc1 [ISONIAZID],2 µM,4 µM,4 µM,4 µM,4 µM,4 µM,2 µM,8 µM,8 µM
